Consider four compounds from ChEMBL document CHEMBL1145520, “RAS-RAF-MEK-dependent oxidative cell death involving voltage-dependent anion channels” (Nature, 2007).

The structures appear in SMILES notation. Active and inactive are the calls of the source. No cut-off for these calls is given here.

Test [1] deals with BJ. Put plainly: Induction of cytochrome c release in mitochondrial fraction of human BJ cell expressing TERT, LT, ST and RAS G12V mutant genes at 1 uM. The test is classed as functional, cell-based. The procedure, abridged:
(§1)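 BJ-TERT/LT/ST/RASV12 cells (3 × 10^6 per dish, overnight at 37 °C, 5% CO2) treated with staurosporine 1 µM for 6 h. Cells swollen on ice 15 min in sucrose/HEPES pH 7.5 buffer, lysed through 25-gauge needle. Nuclei removed at 400g, mitochondria pelleted at 10,500g. Cytosolic supernatant and mitochondrial pellet probed for cytochrome c by western blot.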

Test [2] concerns BJ. Put plainly: Induction of cytochrome c release in cytosolic fraction of human BJ cell expressing TERT, LT, ST and RAS G12V mutant genes at 1 uM. The test is classed as functional, cell-based. The procedure, abridged: as §1
Test [3] has as its system BJ. Put plainly: Induction of mitochondrial structural integrity loss in human BJ cells expressing TERT, LT, ST and RAS G12V mutant genes cells at 1 uM after 5 hrs. The test is classed as functional, cell-based. The procedure, abridged:
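Mitochondria of BJ-TERT/LT/ST/RASV12 cells examined by transmission electron microscopy after staurosporine 1 µM for 5 h. Fixed in 2.5% glutaraldehyde in Sorenson's buffer pH 7.2, post-fixed in 1% OsO4, block-stained with tannic acid, resin-embedded. Thin sections stained with uranyl acetate and lead citrate.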

The test system of test [4] is BJ. Put plainly: Induction of cell death in human BJ cells expressing TERT, LT, ST and RAS G12V mutant genes cells at 9 uM. The test is classed as functional, cell-based.
The subject of test [5] is BJ. Put plainly: Antitumor activity against human BJ cells expressing TERT, LT, ST and RAS G12V mutant genes assessed as survival relative to control. The test is classed as functional.
For another test, the system named is HT-1080. Put plainly: Antitumor activity against human HT1080 cells assessed as survival relative to control. The class given is functional.

Consider `CN[C@@H]1C[C@H]2O[C@@](C)([C@@H]1OC)n1c3ccccc3c3c4c(c5c6ccccc6n2c5c31)C(=O)NC4`, for which the outcome in the test on BJ [1] and in the test on BJ [2] was Active. Further, the outcome in the test with BJ [3] was inactive.

One may read the IC50 as the concentration that gives 50% inhibition. A higher IC50 goes with lower potency. For the compound `CC(C)NC(=O)N(CCN1CCN(C(=O)COc2ccc(Cl)cc2)CC1)Cc1ccc(F)cc1`, it took 10 µM to reach half-maximal inhibition with BJ [4] (IC50).

For `N#CC(=C(/N)Sc1ccccc1N)/C(C#N)=C(\N)Sc1ccccc1N`, the values for the Survival in the test on BJ [5] and in the test with HT-1080 were 82% and 17%, respectively.

In the case of `COc1cccc(-c2cc(=O)c3ccccc3o2)c1N`, the results for the Survival in the test with BJ [5] and in the test with HT-1080 were 78% and 26%, respectively.
